# Experimental data collected from several papers.
# Compare with care: the assays were run in different laboratories.
system,setting,AUC(0-t),Structure (SMILES)
"male CD-1 mouse, plasma","intravenous, 3 mg/kg",225 ng·h/mL,CCCC[C@@H](NC(=O)[C@@H](Cc1cn(C(=O)OC)c2ccccc12)NC(=O)[C@H](CC(C)(C)C)NC(=O)N1[C@H](C)CCC[C@@H]1C)C(=O)O
"male CD-1 mouse, plasma","oral, 3 mg/kg",3220 ng·h/mL,Cc1cc(-c2ccnc3[nH]cc(F)c23)cc(F)c1[C@@]1(O)[C@H](C)CN(C2CCS(=O)(=O)CC2)C[C@@H]1C
"male CD-1 mouse, plasma","oral, 10 mg/kg",314 ng·h/mL,NCc1ccc(-c2nn(Cc3ccncc3)c3ccccc23)o1
"BALB/c mouse, plasma","oral, 20 mg/kg",7480 ng·h/mL,CN(C)C(=O)c1cc2cnc(Nc3ccc(-c4ccc5c(=O)cc(N6CCOCC6)oc5c4)cc3)nc2n1C1CCCC1.Cl
"C57BL/6 mouse, plasma","subcutaneous, 2 mg/kg",0.98 µM·h,Cc1ccc2c(c1)C(=O)[C@]1(O)CCN(c3ccc4nc(C)ccc4c3)C1=N2.Cl
"male C57BL/6 mouse, plasma","intravenous, 1 mg/kg",6600 ng·h/mL,Cc1ncsc1-c1ccc([C@H](C)NC(=O)[C@@H]2C[C@@H](O)CN2C(=O)[C@@H](NC(=O)CCc2ccc(C#Cc3ccc(C(=O)NCCCn4cc(-c5ccc6c(c5)CCN6C(=O)Cc5cccc(OC(F)(F)F)c5)c5c(N)ncnc54)cc3)cn2)C(C)(C)C)cc1
"male CD-1 mouse, plasma","oral, 3 mg/kg",594 ng·h/mL,O=C1CCC(N2Cc3cc(C4CCN(Cc5ccccc5)CC4)ccc3C2=O)C(=O)N1 (stereo not drawn)
"male CD-1 mouse, plasma","intravenous, 5 mg/kg",1070 ng·h/mL,OCc1ccc(-c2nn(Cc3ccccc3)c3ccccc23)o1
"male Sprague-Dawley mouse, plasma","oral, 20 mg/kg",3260 ng·h/mL,Cc1ccc(OCC(=O)N[C@@H](Cc2c[nH]c3ccccc23)C(=O)OC(C)C)cc1
"male BALB/c mouse, plasma","intravenous, 1 mg/kg",3800 ng·h/mL,Cc1nc2ccc(OCc3ccc(C(F)(F)F)cc3)cc2[nH]1
"male C57BL/6 mouse, plasma","oral, 10 mg/kg",1.17 µM·h,Oc1ccc([C@@H]2Oc3ccc(O)cc3[C@@H]3CCC[C@@H]32)cc1
"male C57BL/6 mouse, plasma","intravenous, 1 mg/kg",7260 ng·h/mL,Cc1ncsc1-c1ccc([C@H](CC(=O)N2CCN(c3ccc(C#Cc4ccc(C(=O)N5CCC(n6cc(-c7ccc8c(c7)CCN8C(=O)Cc7cccc(OC(F)(F)F)c7)c7c(N)ncnc76)CC5)cc4)cn3)CC2)NC(=O)[C@@H]2C[C@@H](O)CN2C(=O)[C@@H](NC(=O)C2(F)CC2)C(C)(C)C)cc1
"male CD-1 mouse, plasma","oral, 3 mg/kg",16900 ng·h/mL,Cc1cc(-c2ccnc3[nH]cc(F)c23)cc(F)c1[C@@]1(O)[C@H](C)CN(C(=O)CN)C[C@@H]1C
"male BALB/c mouse, plasma","intravenous, 1 mg/kg",482 ng·h/mL,OCc1nc2ccc(NCc3ccc(C(F)(F)F)cc3)cc2[nH]1
"male CD-1 mouse, liver","oral, 40 mg/kg, single dose",101000 ng·h/mL,COC1=CC(c2ccc[nH]2)=N/C1=C\c1cc(Cc2ccc(OC(F)(F)F)cc2)c(C)[nH]1.Cl
"male CD-1 mouse, plasma","intraperitoneal, 30 mg/kg",9120 ng·h/mL,NCc1ccc(-c2nn(Cc3ccccc3)c3ccccc23)o1
"male CD-1 mouse, plasma","oral, 40 mg/kg, single dose",84100 ng·h/mL,COC1=CC(c2ccc[nH]2)=N/C1=C\c1[nH]c(Cc2ccc(OC(F)(F)F)cc2)cc1Cc1ccc(OC(F)(F)F)cc1
"male CD-1 mouse, brain","intravenous, 1 mg/kg, single dose",0.302 ng·h/mL,C[C@@H](CN1CCC(n2c(=O)[nH]c3cc(Cl)ccc32)CC1)NC(=O)c1ccc2ccccc2c1
